Fewer inactive variants are shown than the library holds.
B1: tRNA (parent)
chain: GUUCCGUUGGCGUAAUGGUAACGCGUCUCCCUCCUAAGGAGAAGACUGCGGGUUCGAGUCCCGUACGGAACG

Variants of: B1
Assay: yeast fitness relative to wild type (ratio to wild type); higher = fitter; tRNA-Arg(CCU), competitive growth, 37 C, YPD
In short: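 A pool of Saccharomyces cerevisiae strains, each with a tRNA-Arg(CCU) gene variant at the native genomic locus, was competed in YPD at 37°C for 24 hours across six parallel replicates. The variants had been chemically synthesised at a 3% per-site mutation rate over 69 sites, and gene amplicons before and after competition were read by 100-nucleotide paired-end sequencing. Darwinian fitness relative to wild type rested on changes in genotype frequencies. Genotypes required ≥ 100 starting reads, and estimates < 0.5 were set to 0.5.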
With GUUCCGUUGGCGUAAUGGUAAUGCGUCUCCCUCCUAAGGCGAAGACUGCGGGUUCGAGUCCCGUAUGGAACG [C22U A40C C66U] the yeast fitness was 0.523. GUUCCGUUGGCGUAAUGGUAAUGCGUCUCCCUCCUAGGGAGAAGACUGCGGGUUCGAGUCCCGUACGGAACG [C22U A37G] showed a yeast fitness of 0.662. GUUCCGUUGGCGUAAUGGUAAUGCGUCUCCCUCCUGAGGAGAAGACUGCGGGUUCGAGUCCCGUACGGAACG [C22U A36G] showed a yeast fitness of 0.948. Variant GUUCCGUUGGCGUAAUGGUAAGGCGUCUCCCGCCUAAGGAGAAGACUACGGAUUCGAGUCCCGUACGGAACG [C22G U32G G48A G52A] has a yeast fitness of at most 0.5. GUUCCGUUGGCGUAAUGGUAAGGCGUCUCCCUCCAAAGGAGAAGACUGCGGGUUCGAAUCCCGUACUGAACG [C22G U35A G58A G67U] showed a yeast fitness of at most 0.5. Variant GUUCCGUUGGCGUAAUGGUAAUGCGUCUCCCUCCUCAGGAGAAGACUGCGGGUUCGAGUCCCGUUCCGAACG [C22U A36C A65U G67C] has a yeast fitness of at most 0.5. Variant GUUCCGUUGGCGUAAUGGUAAUGCGUCUCCCUCCUAUGGAGAAGACUGCGGCUUCGAGUCGCGUAAGGAACG [C22U A37U G52C C61G C66A] has a yeast fitness of at most 0.5. Work on GUUCCGUUGGCGUAAUGGUAAGGCGUCUCCCUCCUAAGGAGAAGACUGCGGGUUCGAGUCCCGUACGUAACG [C22G G68U] yielded a yeast fitness of 0.865. Variant GUUCCGUUGGCGUAAUGGUAAGGCGUCUCCCUCCUAAGGAGAAGACUGCGGGUUCGAGUCCCGUACGCAACG [C22G G68C] has a yeast fitness of 0.696. In the case of GUUCCGUUGGCGUAAUGGUAAUGCGUCUCCCUCCUAAGGCGAAGACUGCGGGUUCGACUCCCGUACGGUACG [C22U A40C G58C A69U], the yeast fitness is reported as at most 0.5. Variant GUUCCGUUGGCGUAAUGGUAAGGCGUCUCCCCCCUAACGAGAAGACUGCGGGUUCGAGUUCCGUACGGAACG [C22G U32C G38C C60U] has a yeast fitness of at most 0.5. GUUCCGUUGGCGUAAUGGUAAUGCGUCUCCCUCCUAAGGUGAAGACUGCGGGUUCGAGUCACGUACGAAACG [C22U A40U C61A G68A] showed a yeast fitness of at most 0.5. Variant GUUCCGUUGGCGUAAUGGUAAUGCGUCUCCCUCCUAGGGAGAAGUCUGCGGAUUCGAGUCCCGUACGGAACG [C22U A37G A45U G52A] has a yeast fitness of 0.588. Variant GUUCCGUUGGCGUAAUGGUAAGGCGUCUCCCCCCUAAGGAGAAGACUGCGGGUUCGAGUCCCGUACGGAACG [C22G U32C] has a yeast fitness of 1. With GUUCCGUUGGCGUAAUGGUAAGGCGUCUCCCGCCUAAGGAGAAGACUGCGGGUUCGAGUCCCGUACGGAACG [C22G U32G] the yeast fitness was 0.626. With GUUCCGUUGGCGUAAUGGUAAGGCGUCUCCCUCCUAAGGAGAAGACCGCGGGUUCGAGUCCCGUUCGGAACG [C22G U47C A65U] the yeast fitness was 0.64. For GUUCCGUUGGCGUAAUGGUAAGGCGUCUCCCUCCUAAGGAGAAGACUGCGGGUACGAGUCCCGUACGGAACG [C22G U54A], the yeast fitness was 0.591. For GUUCCGUUGGCGUAAUGGUAAGGCGUCUCCCUCCUAAGGAGAAGACUGCGGGUCCGAGUCCCGUACGGAACG [C22G U54C], the yeast fitness was 0.775. For GUUCCGUUGGCGUAAUGGUAAGGCGUCUCCCUCCUAAGGAGAAGACGGCGGGUUCGAGUCCCGUCCGGAACG [C22G U47G A65C], the yeast fitness was at most 0.5. With GUUCCGUUGGCGUAAUGGUAAUGCGUCUCCCUCCUCAGGAGAAGACUGCGGGUUUGAGACCCGUACGGAACG [C22U A36C C55U U59A] the yeast fitness was at most 0.5. Variant GUUCCGUUGGCGUAAUGGUAAGGCGCCUCCCUCCUAAGGAGAAGACUGCGGGUUCGAGUCCCGUACGGAACG [C22G U26C] has a yeast fitness of 0.971. GUUCCGUUGGCGUAAUGGUAAGGCGUCUCCCUCCUAAGGAGAAGACAGUGGGUUCGAGUCCCGUACGGAACG [C22G U47A C49U] showed a yeast fitness of 0.638. For GUUCCGUUGGCGUAAUGGUAAGGCGUCUCCCUCCUAAGGAGAAGACUGCGGGGUCGAGUCCCGUACGGAACG [C22G U53G], the yeast fitness was 0.503. In the case of GUUCCGUUGGCGUAAUGGUAAGGCGUCUCCCUCCUAAGGAGAAGACUGCGGGAUCGAGUCCCGUACGGAACG [C22G U53A], the yeast fitness is reported as 0.673. For GUUCCGUUGGCGUAAUGGUAAGGCGUCUCCCUCCUAAGGAGAAGACAGCGGGUACGAGUCGCGUACGGAACG [C22G U47A U54A C61G], the yeast fitness was at most 0.5. Work on GUUCCGUUGGCGUAAUGGUAAGGCGUCUCCCCCCUAAGGAGAAGACUGCGGGUUCGAAUCCCGUACGGAACG [C22G U32C G58A] yielded a yeast fitness of 0.654. GUUCCGUUGGCGUAAUGGUAAUGCGUCUCCCUCCUAAGGGGAAGACUGCGGGUUCGAGUCCCCUACCGUACG [C22U A40G G63C G67C A69U] gave a yeast fitness of at most 0.5. Work on GUUCCGUUGGCGUAAUGGUAAGGCGUCACCGUCCUAAGGAGAAGACUGCGGGUUAGAGUCCCGUACGCAACG [C22G U28A C31G C55A G68C] yielded a yeast fitness of 0.539. For GUUCCGUUGGCGUAAUGGUAAGGCGUCUCCCUCCUAAGGAGAAGACCGCAGGUUCGAGUCCCGUACGGAACG [C22G U47C G50A], the yeast fitness was at most 0.5. GUUCCGUUGGCGUAAUGGUAAUGCGUCUCCCUCCUAUGGAGAAGACUGCCGGUUCGAGUCCCGUAUGGAACG [C22U A37U G50C C66U] showed a yeast fitness of 0.697. In the case of GUUCCGUUGGCGUAAUGGUAAGGCGGCUCCCUCCUAAGGAGAAGACUGCGGGUUCGAGUCCCGUAUGGAACG [C22G U26G C66U], the yeast fitness is reported as at most 0.5. For GUUCCGUUGGCGUAAUGGUAAGGCGUCUCCCUCCCAAGGAGAAGAUUGCGGGUUGGAGUCCCGUACGGAACG [C22G U35C C46U C55G], the yeast fitness was at most 0.5. Work on GUUCCGUUGGCGUAAUGGUAAGGCGUCUCCCCCCUAAGGAGAAGACUGCGGGUACGAGUCCCGUACGAAACG [C22G U32C U54A G68A] yielded a yeast fitness of at most 0.5. GUUCCGUUGGCGUAAUGGUAAUGCGUCUCCCUCCUGAGGAGAAGACUGCGCGUUCGAGUCCCGUACGGAACG [C22U A36G G51C] showed a yeast fitness of at most 0.5. GUUCCGUUGGCGUAAUGGUAAGGCGUCUCCCCCCUAAGGAGCAGACUCCGGGUUGGAGUCCCGUACGGAACG [C22G U32C A42C G48C C55G] gave a yeast fitness of at most 0.5. For GUUCCGUUGGCGUAAUGGUAAUGCGUCUCCCUCCUAUGGAGAAGACUGCCGGUUCGAGUCCCGUACGGAACG [C22U A37U G50C], the yeast fitness was 0.634. GUUCCGUUGGCGUAAUGGUAAUGCGUCUCCCUCCUGAGGAGAAGACUGCGAGUUCGAGUCCCGUAUGGAACG [C22U A36G G51A C66U] gave a yeast fitness of 0.588.

— the RNAGym collection of RNA variant scans (doi:10.1126/science.aae0568)
